Reference: ChEMBL document CHEMBL1128471, “Reversible inhibitors of the gastric (H+/K+)-ATPase. 4. Identification of an inhibitor with an intermediate duration of action” (J Med Chem, 1995)
pIC50: −log10 of the molar value.

Legend:
[1] = target: T1, Potassium-transporting ATPase (Sus scrofa) (UniProt P18434+P19156); assay: (§1) Inhibition of K+ -stimulated gastric ATPase activity was measured using lyophilized gastric vesicles at pH 7; assay type: tissue-based; parameters: concentration or dose not given beside the values; settings: Stomach; concentration not given here
Outline: (§2)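 K+-stimulated ATPase activity was measured in lyophilized (permeabilized) gastric vesicles at pH 7. The value is an IC50, or percent inhibition at the stated concentration where no IC50 could be determined.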

[2] = target: T2, Potassium-transporting ATPase (Rattus norvegicus) (UniProt P09626+P18598); assay: Inhibition of pentagastrin-stimulated gastric acid secretion at a single dose of 10 umol/kg.; assay type: functional; settings: Stomach
Outline: (§3)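 Anesthetized, lumen-perfused rats were given pentagastrin to stimulate gastric acid secretion, and compounds were given iv. The value is an ED50 (µmol/kg iv) with 95% confidence limits, or percent inhibition ± SEM at a single 10 µmol/kg iv dose.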

Canis familiaris [3] = assay: Mean percent peak inhibition of histamine-stimulated gastric acid secretion in the heidenhain pouch dog following a single dose of 4 umol/kg through oral administration.; assay type: functional; settings: Canis lupus familiaris, Stomach
[4] = target: T1, Potassium-transporting ATPase (Sus scrofa); assay: as §1; assay type: tissue-based; settings: Stomach; concentration not given here; outline: as §2
[5] = target: T1, Potassium-transporting ATPase (Sus scrofa); assay: Inhibition of K+ -stimulated gastric ATPase activity was measured using lyophilized gastric vesicles at pH 7 at 100; assay type: tissue-based; settings: Stomach; concentration not given here; outline: as §2
Canis familiaris [6] = assay: Mean percent peak inhibition of histamine-stimulated gastric acid secretion in the heidenhain pouch dog following a single dose of 1 umol/kg through iv administration.; assay type: functional; settings: Canis lupus familiaris, Stomach
[7] = target: Potassium-transporting ATPase (Sus scrofa, UniProt P19156); assay: as §1; assay type: tissue-based, Stomach; outline: as §2
Rattus norvegicus [8] = assay: Inhibition of pentagastrin-stimulated gastric acid secretion in the anesthetized rat, ED50 (umol/kg iv) with 95% confidence limits.; assay type: functional; settings: Stomach; outline: as §3
[9] = target: T1, Potassium-transporting ATPase (Sus scrofa); assay: Inhibition of K+ -stimulated gastric ATPase activity was measured using lyophilized gastric vesicles at pH 7 at 10; assay type: tissue-based; settings: Stomach; concentration not given here; outline: as §2
Rattus norvegicus [10] = assay: Inhibition of pentagastrin-stimulated gastric acid secretion in the anesthetized rat at a single dose of 10 umol/kg iv; Insoluble; assay type: functional, organism-based; settings: Stomach; outline: as §3
Rattus norvegicus [11] = assay: (§4) Inhibition of pentagastrin-stimulated gastric acid secretion in the anesthetized rat after iv administration; assay type: functional, Stomach; outline: as §3
[12] = target: T2, Potassium-transporting ATPase (Rattus norvegicus); assay: as §4; assay type: functional, organism-based; settings: Stomach; outline: as §3
[13] = target: T3, Potassium-transporting ATPase (Sus scrofa, UniProt P18434+P19156); assay: as §1; assay type: tissue-based, Stomach; outline: as §2
[14] = target: T3, Potassium-transporting ATPase; assay: Inhibition of K+ -stimulated gastric ATPase activity was measured using lyophilized gastric vesicles at pH 7; Insoluble; assay type: tissue-based, Stomach

Potassium-transporting ATPase (Sus scrofa, UniProt P19156), sequence (P18434 whole entry): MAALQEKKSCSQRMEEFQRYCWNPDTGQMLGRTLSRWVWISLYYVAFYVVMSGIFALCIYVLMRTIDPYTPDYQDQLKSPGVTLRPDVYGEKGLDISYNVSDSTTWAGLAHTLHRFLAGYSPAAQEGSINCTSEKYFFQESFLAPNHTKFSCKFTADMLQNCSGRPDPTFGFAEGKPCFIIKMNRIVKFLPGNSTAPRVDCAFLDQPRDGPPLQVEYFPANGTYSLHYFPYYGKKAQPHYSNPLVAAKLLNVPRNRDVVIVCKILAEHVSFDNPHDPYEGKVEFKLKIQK
Potassium-transporting ATPase (Sus scrofa, UniProt P19156), sequence (P19156 whole entry): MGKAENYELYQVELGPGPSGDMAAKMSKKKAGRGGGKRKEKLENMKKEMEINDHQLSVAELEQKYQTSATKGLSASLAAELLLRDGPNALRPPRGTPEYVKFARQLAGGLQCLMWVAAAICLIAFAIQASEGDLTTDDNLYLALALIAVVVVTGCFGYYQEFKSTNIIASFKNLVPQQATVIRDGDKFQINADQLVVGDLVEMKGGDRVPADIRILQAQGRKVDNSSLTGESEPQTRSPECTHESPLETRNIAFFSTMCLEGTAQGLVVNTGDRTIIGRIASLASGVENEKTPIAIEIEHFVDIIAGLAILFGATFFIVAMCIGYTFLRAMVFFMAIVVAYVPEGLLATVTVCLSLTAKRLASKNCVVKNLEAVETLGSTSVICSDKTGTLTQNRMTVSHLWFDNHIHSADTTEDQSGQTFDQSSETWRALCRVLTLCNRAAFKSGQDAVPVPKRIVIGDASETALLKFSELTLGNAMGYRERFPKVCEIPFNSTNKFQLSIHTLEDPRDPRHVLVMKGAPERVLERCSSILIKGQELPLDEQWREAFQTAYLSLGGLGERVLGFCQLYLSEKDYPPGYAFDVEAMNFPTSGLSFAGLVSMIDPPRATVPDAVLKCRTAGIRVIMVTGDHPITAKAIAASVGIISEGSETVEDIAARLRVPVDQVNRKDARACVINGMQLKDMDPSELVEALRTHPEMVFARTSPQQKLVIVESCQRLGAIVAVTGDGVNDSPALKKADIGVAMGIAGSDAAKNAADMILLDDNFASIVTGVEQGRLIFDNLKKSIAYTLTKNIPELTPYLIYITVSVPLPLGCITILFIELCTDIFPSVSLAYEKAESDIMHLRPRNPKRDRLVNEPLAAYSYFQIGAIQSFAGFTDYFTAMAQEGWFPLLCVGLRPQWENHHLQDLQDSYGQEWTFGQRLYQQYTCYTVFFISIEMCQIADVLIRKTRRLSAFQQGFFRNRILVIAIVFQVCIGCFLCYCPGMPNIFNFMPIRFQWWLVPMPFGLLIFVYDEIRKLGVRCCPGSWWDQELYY
T3 sequence (P18434 whole entry): as the sequence (P18434 whole entry) above
T3 sequence (P19156 whole entry): as the sequence (P19156 whole entry) above

CCCC(=O)c1cnc2c(C)cccc2c1Nc1ccccc1F
inhibition [1]: 53% | inhibition [2]: 29%

CCCC(=O)c1cnc2c(OC)cccc2c1Nc1ccc(OC(=O)C(C)C)cc1C
inhibition in vivo at 4 µmol/kg (Canis familiaris [3]): 25% | inhibition [4]: 44%

CCCC(=O)c1cnc2cc(CO)ccc2c1Nc1ccccc1C
inhibition [5]: 44%

CCCC(=O)c1cnc2c(C)cccc2c1Nc1ccc(Cl)cc1C
inhibition [1]: 15%

CCCC(=O)c1cnc2c(C3CO3)cccc2c1Nc1ccccc1C (stereo unspecified)
inhibition in vivo at 1 µmol/kg (Canis familiaris [6]): 53% | pIC50 [7]: 5.52 | ED50 (Rattus norvegicus [8]): 3.1 µmol/kg

CCCC(=O)c1cnc2c(OC)cccc2c1Nc1ccc(O)c(CN(C)C)c1
inhibition [1]: 35%

CCCC(=O)c1cnc2ccc(-c3ccccc3)cc2c1Nc1ccccc1C
inhibition [9]: 35% | inhibition (Rattus norvegicus [10]): Insoluble

CCC(=O)c1cnc2c(OCCOC)cccc2c1Nc1ccc(F)cc1C
inhibition in vivo at 1 µmol/kg (Canis familiaris [6]): 36% | inhibition in vivo at 4 µmol/kg (Canis familiaris [3]): 94% | pIC50 [7]: 5.70 | Inhibition (Rattus norvegicus [11]): 70%

CCCC(=O)c1cnc2c(OC)cccc2c1Nc1ccccc1C
inhibition in vivo at 1 µmol/kg (Canis familiaris [6]): 67% | inhibition in vivo at 4 µmol/kg (Canis familiaris [3]): 83% | pIC50 [7]: 5.77 | ED50 [12]: 2.6 µmol/kg

CCCC(=O)c1cnc2c(C)cccc2c1Nc1ccc(Cl)cc1Cl
inhibition [1]: 31%

CCCC(=O)c1cnc2c(OC)cccc2c1Nc1c(C)cc(O)cc1C
inhibition in vivo at 1 µmol/kg (Canis familiaris [6]): 32% | inhibition in vivo at 4 µmol/kg (Canis familiaris [3]): 25% | pIC50 [7]: 6.30 | ED50 [12]: 6.4 µmol/kg

CCCC(=O)c1cnc2c(C(C)O)cccc2c1Nc1ccccc1C (stereo unspecified)
inhibition in vivo at 1 µmol/kg (Canis familiaris [6]): 46% | inhibition in vivo at 4 µmol/kg (Canis familiaris [3]): 49% | pIC50 [7]: 6.43 | ED50 [12]: 3.69 µmol/kg

CCCC(=O)c1cnc2c(OC)cccc2c1Nc1ccc(O)cc1C
inhibition in vivo at 1 µmol/kg (Canis familiaris [6]): 76% | inhibition in vivo at 4 µmol/kg (Canis familiaris [3]): 46% | pIC50 [7]: 6.68 | ED50 [12]: 1.98 µmol/kg

CCCC(=O)c1cnc2c(OC)cccc2c1Nc1ccc(N2CCCC2)cc1C
inhibition [1]: 5% | inhibition [2]: 0%

CCCC(=O)c1cnc2c(OC)cccc2c1Nc1ccc(F)cc1C
inhibition in vivo at 1 µmol/kg (Canis familiaris [6]): 36% | inhibition in vivo at 4 µmol/kg (Canis familiaris [3]): 64% | pIC50 [7]: 5.64 | ED50 [12]: 3.9 µmol/kg

CCCC(=O)c1cnc2c(OCCOC)cccc2c1Nc1ccc(F)cc1C
inhibition in vivo at 1 µmol/kg (Canis familiaris [6]): 65% | inhibition in vivo at 4 µmol/kg (Canis familiaris [3]): 46% | pIC50 [7]: 5.46 | ED50 [12]: 2.91 µmol/kg

COCCOc1cccc2c(Nc3ccccc3C)c(C(=O)C(C)C)cnc12
inhibition in vivo at 1 µmol/kg (Canis familiaris [6]): 65% | inhibition in vivo at 4 µmol/kg (Canis familiaris [3]): 86% | pIC50 [7]: 5.85 | ED50 [12]: 3.61 µmol/kg

CCCC(=O)c1cnc2c(OC)cccc2c1Nc1cc(F)cc(F)c1
inhibition [1]: 63%

CCCC(=O)c1cnc2c(OC)cccc2c1Nc1ccc(CO)cc1
inhibition [1]: 38%

CCCC(=O)c1cnc2c(F)cccc2c1Nc1ccc(O)cc1C
inhibition in vivo at 1 µmol/kg (Canis familiaris [6]): 31% | inhibition in vivo at 4 µmol/kg (Canis familiaris [3]): 17% | pIC50 [7]: 6.15 | ED50 [12]: 4.66 µmol/kg

CCCC(=O)c1cnc2c(C3OC3CO)cccc2c1Nc1ccccc1C (stereo in doubt; 29a)
pIC50 [13]: 5.51

CCCC(=O)c1cnc2c(OC)cccc2c1Nc1ccc(O)c(F)c1
inhibition [1]: 40%

CCCC(=O)c1cnc2c(OC)cccc2c1Nc1cc(F)c(O)c(F)c1
inhibition [1]: 11%

Cc1ccccc1Nc1c(C(=O)C(C)C)cnc2c(OCCO)cccc12
inhibition in vivo at 1 µmol/kg (Canis familiaris [6]): 56% | inhibition in vivo at 4 µmol/kg (Canis familiaris [3]): 54% | pIC50 [7]: 6.00 | ED50 [12]: 2.07 µmol/kg

CCCC(=O)c1cnc2cc(OC)ccc2c1Nc1ccccc1C
inhibition [9]: 41% | inhibition [2]: 28%

CCCC(=O)c1cnc2c(OC)cccc2c1Nc1ccccc1OC
inhibition in vivo at 1 µmol/kg (Canis familiaris [6]): 73% | inhibition in vivo at 4 µmol/kg (Canis familiaris [3]): 18% | pIC50 [7]: 5.82 | ED50 [12]: 3.56 µmol/kg

CCC(=O)c1cnc2c(OCCO)cccc2c1Nc1ccccc1C
inhibition in vivo at 1 µmol/kg (Canis familiaris [6]): 82% | inhibition in vivo at 4 µmol/kg (Canis familiaris [3]): 82% | pIC50 [7]: 6.12 | ED50 [12]: 1.72 µmol/kg

CCCC(=O)c1cnc2c(C(=O)O)cccc2c1Nc1ccccc1C
pIC50 [7]: 5.23 | inhibition (Rattus norvegicus [10]): Insoluble

CCCC(=O)c1cnc2c(OC)cccc2c1Nc1cc(C)c(O)c(C)c1
IC50 [14]: Insoluble

CCCC(=O)c1cnc2c(C)cccc2c1Nc1cc(C)ccc1OC
inhibition [1]: 56%

CCCC(=O)c1cnc2c(OC)cccc2c1Nc1ccc(O)c(Cl)c1
inhibition [1]: 16%

CCCC(=O)c1cnc2c(OC)cccc2c1Nc1c(C)ccc(O)c1C
inhibition in vivo at 1 µmol/kg (Canis familiaris [6]): 36% | inhibition [1]: 35% | ED50 [12]: 5.6 µmol/kg

CCCC(=O)c1cnc2c(OC)cccc2c1Nc1ccccc1CC
inhibition in vivo at 1 µmol/kg (Canis familiaris [6]): 77% | inhibition in vivo at 4 µmol/kg (Canis familiaris [3]): 85% | pIC50 [7]: 6.05 | ED50 [12]: 2.35 µmol/kg

CCC(=O)c1cnc2c(OCCOC)cccc2c1Nc1ccccc1C
inhibition in vivo at 1 µmol/kg (Canis familiaris [6]): 80% | inhibition in vivo at 4 µmol/kg (Canis familiaris [3]): 66% | pIC50 [7]: 6.11 | ED50 [12]: 1.92 µmol/kg

CCCC(=O)c1cnc2c(OC)cccc2c1Nc1ccc(OC(C)=O)cc1C
inhibition in vivo at 4 µmol/kg (Canis familiaris [3]): 44% | inhibition [4]: 25%

CCCC(=O)c1cnc2c(C)cccc2c1Nc1cc(OC)ccc1OC
inhibition [1]: 29% | inhibition [2]: 28%

CCCC(=O)c1cnc2c(OC)cccc2c1Nc1ccc([N+](=O)[O-])cc1C
inhibition [4]: 17%
